Reference: ChEMBL document CHEMBL3739358 (J Med Chem, 2015)
Calls of active or inactive are those of the source. No cut-off for these calls is given here.

Assays:
HEK293 = assay: Selectivity ratio of Ki for cloned rat dopamine D2L receptor to Ki for cloned rat dopamine D3 receptor expressed in HEK293 cells; type: cell-based
Outline: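 Competition with [3H]spiroperidol binding at cloned rat D2L and D3 receptors expressed in HEK-293 cells, giving Ki values; the selectivity ratio is D2L Ki divided by D3 Ki. Means ± SEM of 3−6 experiments, each in triplicate.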

D(3) dopamine receptor [1] = biological target: D(3) dopamine receptor (Rattus norvegicus, UniProt P19020); assay: Displacement of [3H]Spiroperidol from cloned rat dopamine D3 receptor expressed in HEK293 cells by liquid scintillation counting analysis; type: cell-based
Chain of D(3) dopamine receptor (Rattus norvegicus, UniProt P19020) (P19020 whole entry): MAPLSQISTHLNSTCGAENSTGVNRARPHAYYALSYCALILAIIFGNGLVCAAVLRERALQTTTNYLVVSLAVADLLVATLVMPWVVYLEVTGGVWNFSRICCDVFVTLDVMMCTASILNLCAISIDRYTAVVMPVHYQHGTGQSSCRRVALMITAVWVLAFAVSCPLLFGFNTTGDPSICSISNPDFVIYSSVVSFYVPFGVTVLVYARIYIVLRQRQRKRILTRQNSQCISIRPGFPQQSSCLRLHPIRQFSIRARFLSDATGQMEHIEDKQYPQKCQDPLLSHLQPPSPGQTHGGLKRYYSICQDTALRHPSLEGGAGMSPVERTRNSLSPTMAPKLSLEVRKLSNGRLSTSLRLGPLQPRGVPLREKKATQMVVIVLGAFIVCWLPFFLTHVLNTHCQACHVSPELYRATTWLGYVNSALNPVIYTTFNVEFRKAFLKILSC

D(2) dopamine receptor = D(2) dopamine receptor (Rattus norvegicus, UniProt P61169); assay: Displacement of [3H]Spiroperidol from cloned rat dopamine D2L receptor expressed in HEK293 cells by liquid scintillation counting analysis; type: cell-based
Chain of D(2) dopamine receptor (P61169 whole entry): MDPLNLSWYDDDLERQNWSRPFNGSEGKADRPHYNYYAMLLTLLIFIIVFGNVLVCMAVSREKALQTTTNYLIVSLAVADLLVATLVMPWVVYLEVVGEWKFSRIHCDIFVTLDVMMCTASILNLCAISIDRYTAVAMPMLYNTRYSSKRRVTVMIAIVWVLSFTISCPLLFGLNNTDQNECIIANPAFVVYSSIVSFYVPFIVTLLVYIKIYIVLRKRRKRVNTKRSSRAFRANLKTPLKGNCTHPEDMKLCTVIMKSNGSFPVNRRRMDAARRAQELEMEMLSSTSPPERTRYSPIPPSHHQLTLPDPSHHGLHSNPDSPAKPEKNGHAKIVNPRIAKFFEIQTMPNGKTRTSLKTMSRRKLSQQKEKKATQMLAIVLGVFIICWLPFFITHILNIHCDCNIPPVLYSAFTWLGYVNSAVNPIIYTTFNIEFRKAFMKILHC
Outline: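 Competition with [3H]spiroperidol binding at cloned rat D2L and D3 receptors expressed in HEK-293 cells, giving Ki values; the selectivity ratio is D2L Ki divided by D3 Ki.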

D(3) dopamine receptor [2] = biological target: T1, D(3) dopamine receptor (Homo sapiens, UniProt P35462); assay: Agonist activity at human D3 receptor expressed in CHO cells by [35S]GTPgammaS binding assay relative to dopamine; type: functional, cell-based
T1 sequence (P35462 whole entry): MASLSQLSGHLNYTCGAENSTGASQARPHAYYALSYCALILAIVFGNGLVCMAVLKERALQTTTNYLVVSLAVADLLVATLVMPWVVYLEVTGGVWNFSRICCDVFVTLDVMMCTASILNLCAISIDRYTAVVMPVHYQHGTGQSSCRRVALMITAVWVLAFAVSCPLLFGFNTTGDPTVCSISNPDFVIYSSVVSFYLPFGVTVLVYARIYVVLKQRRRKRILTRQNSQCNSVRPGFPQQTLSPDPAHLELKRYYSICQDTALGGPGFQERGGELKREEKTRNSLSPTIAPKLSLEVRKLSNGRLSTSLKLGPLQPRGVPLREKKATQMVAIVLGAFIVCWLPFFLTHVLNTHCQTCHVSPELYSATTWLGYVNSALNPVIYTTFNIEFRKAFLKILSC
Outline: (§1)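 Stimulation of [35S]GTPγS binding in CHO cells expressing hD2 or hD3 receptors. EC50 is the concentration giving half-maximal stimulation. […] Mean ± SEM of 3−6 experiments, each in triplicate.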

[3] = Neuroprotective activity against 6-OHDA-induced death of rat PC12 cells assessed as cell viability pretreated for 24 hrs at 20 uM measured 24 hrs post 6-OHDA challenge by MTT assay relative to 6-OHDA-treated control; type: functional; details: PC-12, read-out: Activity
Rattus norvegicus = assay: Reversal of reserpine-induced hypolocomotion in Sprague-Dawley rat at 10 umol/kg, ip administered 18 hrs post reserpine challenge measured for 6 hrs relative to reserpine-treated control; type: functional, organism-based
Outline: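 Male and female Sprague−Dawley rats (220−225 g) were given reserpine 5.0 mg/kg sc 18 h beforehand and acclimatized in chambers for 1 h. Drug was given at 10 μmol/kg ip, and horizontal activity was recorded by infrared beam breaks for 6 h in 30 min bins. Three rats per group, compared with saline controls by one-way ANOVA with Dunnett's test.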

[4] = Antioxidant activity assessed as DPPH free radical scavenging activity after 30 mins; type: physicochemical; details: 0.5 h
[5] = Cytotoxicity against rat PC12 cells at 0.001 to 30 uM by MTT assay relative to control; type: cell-based; details: pc-12, in the assay text read “0.01 to 30 uM” for “0.001 to 30 uM”
Outline: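 PC12 cells were grown in RPMI 1640 with 10% heat-inactivated horse serum and 5% FBS at 37 °C, seeded at 17000 cells/well for 24 h, then exposed to 0.01−30 μM compound. Viability was read by MTT (0.5 mg/mL final, 3−4 h), formazan dissolved in methanol:DMSO, A570 with 690 nm background, relative to untreated controls.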

D(3) dopamine receptor [6] = biological target: T1, D(3) dopamine receptor; assay: Agonist activity at human D3 receptor expressed in CHO cells by [35S]GTPgammaS binding assay; type: functional, cell-based
PC-12 = assay: Neuroprotective activity against 6-OHDA-induced death of rat PC12 cells assessed as cell viability pretreated for 24 hrs measured 24 hrs post 6-OHDA challenge by MTT assay relative to 6-OHDA-treated control; type: functional, cell-based
Outline: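 PC12 cells were pretreated with compound for 24 h; the medium was then replaced and 75 μM 6-OHDA added for a further 24 h. Controls received 0.01% DMSO. Viability was measured by MTT (0.5 mg/mL final, 3−4 h, A570/690 nm). Mean ± SD of at least three experiments, each in four to six replicates.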

[7] = biological target: D(2) dopamine receptor (Homo sapiens) (UniProt P14416); assay: Agonist activity at human D2 receptor expressed in CHO cells by [35S]GTPgammaS binding assay relative to dopamine; type: functional, cell-based; outline: as §1
Chain of D(2) dopamine receptor (Homo sapiens) (P14416 whole entry): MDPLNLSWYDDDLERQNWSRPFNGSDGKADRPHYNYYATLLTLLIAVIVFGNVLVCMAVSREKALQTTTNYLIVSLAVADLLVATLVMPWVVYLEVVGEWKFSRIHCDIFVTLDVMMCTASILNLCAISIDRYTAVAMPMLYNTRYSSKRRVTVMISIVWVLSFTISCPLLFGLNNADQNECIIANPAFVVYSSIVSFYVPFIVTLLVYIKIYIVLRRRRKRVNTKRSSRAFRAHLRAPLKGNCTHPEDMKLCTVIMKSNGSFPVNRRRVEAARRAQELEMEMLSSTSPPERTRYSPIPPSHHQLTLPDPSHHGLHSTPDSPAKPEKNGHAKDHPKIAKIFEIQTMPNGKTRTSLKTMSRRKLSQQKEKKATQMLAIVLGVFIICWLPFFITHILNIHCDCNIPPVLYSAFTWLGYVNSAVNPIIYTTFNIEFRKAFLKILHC

[8] = biological target: D(2) dopamine receptor (Homo sapiens) (UniProt P14416); assay: Antagonist activity against human D2 receptor expressed in CHO cells assessed as inhibition of dopamine-induced [35S]GTPgammaS binding; type: functional, cell-based
[9] = biological target: D(2) dopamine receptor (Homo sapiens) (UniProt P14416); details: CHO, 1 uM
[10] = biological target: D(2) dopamine receptor (Homo sapiens) (UniProt P14416); details: CHO, 200 nM

Row | SMILES | Ki (D(3) dopamine receptor [1]) | Ki (D(2) dopamine receptor) | Ratio Ki (HEK293) | other results
1 | CCCN(CCN1CCN(Cc2c[nH]c3ccc(F)cc23)CC1)C1CCc2nc(N)sc2C1 (racemic) | 12.1 nM | 854 nM | 71 | –
2 | CCCN(CCN1CCN(c2ccc3cc[nH]c3c2Cl)CC1)[C@H]1CCc2nc(N)sc2C1.O=C(O)C(F)(F)F | 1.15 nM | 16.4 nM | – | Emax (D(3) dopamine receptor [2]): 113%; viability at 20 µM [3]: 30%; Activity (Rattus norvegicus): Active; Activity [4]: Dose-dependent effect; Activity [5]: Non-toxic; EC50 (D(3) dopamine receptor [6]): 1.41 nM; Activity (PC-12): Dose-dependent effect; Emax [7]: 101%
3 | CCCN(CCN1CCN(Cc2c[nH]c3cccc(Cl)c23)CC1)C1CCc2nc(N)sc2C1 (racemic) | 13.8 nM | 1160 nM | 84 | –
4 | CCCN(CCN1CCN(c2cc(F)c3[nH]ccc3c2)CC1)[C@H]1CCc2nc(N)sc2C1 | 3.66 nM | 156 nM | 43 | –
5 | CCCN(CCN1CCN(c2c(Cl)ccc3[nH]ccc23)CC1)[C@H]1CCc2nc(N)sc2C1 | 0.87 nM | 74.5 nM | – | Emax (D(3) dopamine receptor [2]): 104%; EC50 (D(3) dopamine receptor [6]): 3.93 nM; Emax [7]: 87.6%
6 | CCCN[C@H]1CCc2nc(N)sc2C1 | – | – | – | Activity (Rattus norvegicus): Active
7 | CCCN1CCC[C@@H](c2cccc(O)c2)C1 | – | – | – | Emax (D(3) dopamine receptor [2]): 52%; Ke [8]: 372 nM; Ke [9]: 383 nM; Ke [10]: 362 nM; Emax [7]: 19.8%
8 | CCCN(CCC)CCc1cccc2c1CC(=O)N2 | – | – | – | Activity (Rattus norvegicus): Active

The next lines start with results.

Row | Ki (D(3) dopamine receptor [1]) | Ki (D(2) dopamine receptor) | SMILES | Ratio Ki (HEK293) | other results
9 | 12.9 nM | 376 nM | CCCN(CCN1CCN(Cc2c[nH]c3ccc(Br)cc23)CC1)C1CCc2nc(N)sc2C1 (racemic) | 29 | –
10 | 8.87 nM | 992 nM | CCCN(CCN1CCN(Cc2c[nH]c3cccc(F)c23)CC1)C1CCc2nc(N)sc2C1 (racemic) | 112 | –
11 | 25 nM | 1880 nM | CCCN(CCN1CCN(Cc2c[nH]c3cccc(OC)c23)CC1)C1CCc2nc(N)sc2C1 (racemic) | 75 | –
12 | 15.9 nM | 1640 nM | CCCN(CCN1CCN(Cc2c[nH]c3ccc(OC)cc23)CC1)C1CCc2nc(N)sc2C1 (racemic) | 101 | –
